Reference: ChEMBL document CHEMBL1128245, “Dual-acting thromboxane receptor antagonist/synthase inhibitors: synthesis and biological properties of [2-substituted-4-(3-pyridyl)-1,3-dioxan-5-yl] alkenoic acids” (J Med Chem, 1995)

Tests used:
Rattus norvegicus [1] = assay: Ex vivo TXA2 ([…]) antagonist activity was determined for U-46,619 induced aggregation (dose ratio) after 1 hr of oral dosing (10 mg/kg) in the rat; format: functional
In short: (§1)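 Conscious rats (n = 6) dosed by oral gavage, then anesthetized and bled from the abdominal aorta at 1, 3 or 5 h. Platelet-rich plasma aggregated with U46619 before and after dosing to give a U46619 dose ratio. ">" values mark the maximum dose ratio achievable at the top U46619 concentration (1 × 10^-4 M).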

Canis familiaris [2] = assay: Ex vivo TXA2 ([…]) antagonist activity was determined for U-46,619 induced aggregation (dose ratio) after 24 hr of oral dosing (10 mg/kg) in the dog; format: functional, Canis lupus familiaris
In short: (§2)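 Dogs (n = 4) dosed orally, blood sampled at 2, 5, 8 and 24 h. Platelet-rich plasma aggregated with U46619 plus a predetermined threshold ADP concentration (about 0.4–1.2 × 10^-6 M), compared before vs after dosing to give a U46619 dose ratio. ">" marks the maximum achievable ratio at top U46619 (1 × 10^-4 M).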

Rattus norvegicus [3] = assay: Ex vivo […] (TXA2 synthase) inhibitory activity after 5 hr of oral dosing (3 mg/kg) in the rat; format: functional
In short: (§3)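 Rats (n = 6) gavaged, anesthetized, aortic blood taken at 1, 3 or 5 h after dosing. A blood aliquot was challenged with collagen and TXB2 measured by radioimmunoassay; expressed as % inhibition of TXA2 synthase (±SEM).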

Canis familiaris [4] = assay: Ex vivo TXA2 ([…]) antagonist activity was determined for U-46,619 induced aggregation (dose ratio) after 24 hr of oral dosing (3 mg/kg) in the dog; format: functional, Canis lupus familiaris; in short: as §2
Rattus norvegicus [5] = assay: Ex vivo […] (TXA2 synthase) inhibitory activity after 1 hr of oral dosing (1 mg/kg) in the rat; format: functional; in short: as §3
Rattus norvegicus [6] = assay: Ex vivo TXA2 ([…]) antagonist activity was determined for U-46,619 induced aggregation (dose ratio) after 3 hr of oral dosing (5 mg/kg) in the rat; format: functional; in short: as §1
Canis familiaris [7] = assay: Ex vivo TXA2 ([…]) antagonist activity was determined for U-46,619 induced aggregation (dose ratio) after 5 hr of oral dosing (1 mg/kg) in the dog; format: functional, Canis lupus familiaris; in short: as §2
Homo sapiens = species: Homo sapiens; assay: In vitro inhibition of U-46,619-induced aggregation of unwashed human platelets.; format: functional
In short: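 Citrated (3.2%) human venous blood spun at 200g for 10 min. Platelet-rich plasma aggregated with U46619 with or without several antagonist concentrations.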

Rattus norvegicus [8] = assay: Ex vivo TXA2 ([…]) antagonist activity was determined for U-46,619 induced aggregation (dose ratio) after 5 hr of oral dosing (5 mg/kg) in the rat; format: functional; in short: as §1
Rattus norvegicus [9] = assay: Ex vivo TXA2 ([…]) antagonist activity was determined for U-46,619 induced aggregation (dose ratio) after 3 hr of oral dosing (10 mg/kg) in the rat; format: functional; in short: as §1
Canis familiaris [10] = assay: Ex vivo TXA2 ([…]) antagonist activity was determined for U-46,619 induced aggregation (dose ratio) after 2 hr of oral dosing (10 mg/kg) in the dog; format: functional, Canis lupus familiaris; in short: as §2
Canis familiaris [11] = assay: Ex vivo TXA2 ([…]) antagonist activity was determined for U-46,619 induced aggregation (dose ratio) after 2 hr of oral dosing (3 mg/kg) in the dog; format: functional, Canis lupus familiaris; in short: as §2
Canis familiaris [12] = assay: Ex vivo TXA2 ([…]) antagonist activity was determined for U-46,619 induced aggregation (dose ratio) after 8 hr of oral dosing (3 mg/kg) in the dog; format: functional, Canis lupus familiaris; in short: as §2
Canis familiaris [13] = assay: Ex vivo TXA2 ([…]) antagonist activity was determined for U-46,619 induced aggregation (dose ratio) after 5 hr of oral dosing (10 mg/kg) in the dog; format: functional, Canis lupus familiaris; in short: as §2
Rattus norvegicus [14] = assay: Ex vivo TXA2 ([…]) antagonist activity was determined for U-46,619 induced aggregation (dose ratio) after 5 hr of oral dosing (10 mg/kg) in the rat; format: functional; in short: as §1
Canis familiaris [15] = assay: Ex vivo TXA2 ([…]) antagonist activity was determined for U-46,619 induced aggregation (dose ratio) after 5 hr of oral dosing (3 mg/kg) in the dog; format: functional, Canis lupus familiaris; in short: as §2
Rattus norvegicus [16] = assay: Ex vivo […] (TXA2 synthase) inhibitory activity after 3 hr of oral dosing (3 mg/kg) in the rat; format: functional; in short: as §3
Rattus norvegicus [17] = assay: Ex vivo TXA2 ([…]) antagonist activity was determined for U-46,619 induced aggregation (dose ratio) after 1 hr of oral dosing (3 mg/kg) in the rat; format: functional; in short: as §1
Thromboxane-A synthase = target: T1, Thromboxane-A synthase (Homo sapiens, UniProt P24557); assay: In vitro Inhibition of thromboxane synthase from human blood platelet microsomes
T1 sequence (P24557 whole entry): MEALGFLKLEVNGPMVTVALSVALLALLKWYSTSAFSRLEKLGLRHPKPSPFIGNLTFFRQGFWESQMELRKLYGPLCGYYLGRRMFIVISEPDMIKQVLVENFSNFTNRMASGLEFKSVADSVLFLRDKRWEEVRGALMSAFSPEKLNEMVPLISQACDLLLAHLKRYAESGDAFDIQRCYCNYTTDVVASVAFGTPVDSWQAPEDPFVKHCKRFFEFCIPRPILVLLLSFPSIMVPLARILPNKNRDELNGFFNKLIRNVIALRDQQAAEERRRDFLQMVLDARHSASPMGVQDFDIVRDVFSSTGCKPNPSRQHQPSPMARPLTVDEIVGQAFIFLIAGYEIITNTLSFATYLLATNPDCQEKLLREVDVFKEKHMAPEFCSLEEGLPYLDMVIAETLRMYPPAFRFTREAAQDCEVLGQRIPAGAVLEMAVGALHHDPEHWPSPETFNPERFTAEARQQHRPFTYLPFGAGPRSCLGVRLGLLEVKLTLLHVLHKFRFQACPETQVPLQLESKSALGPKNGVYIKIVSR
In short: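 Human blood platelet microsomes incubated with [1-14C]arachidonic acid with or without inhibitor. Conversion to labeled thromboxane B2 quantified radiochromatographically. n = 2.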

Canis familiaris [18] = assay: Ex vivo TXA2 ([…]) antagonist activity was determined for U-46,619 induced aggregation (dose ratio) after 24 hr of oral dosing (1 mg/kg) in the dog; format: functional, Canis lupus familiaris; in short: as §2
Rattus norvegicus [19] = assay: Ex vivo […] (TXA2 synthase) inhibitory activity after 5 hr of oral dosing (10 mg/kg) in the rat; format: functional; in short: as §3
Rattus norvegicus [20] = assay: Ex vivo […] (TXA2 synthase) inhibitory activity after 1 hr of oral dosing (10 mg/kg) in the rat; format: functional; in short: as §3
Rattus norvegicus [21] = assay: Ex vivo TXA2 ([…]) antagonist activity was determined for U-46,619 induced aggregation (dose ratio) after 3 hr of oral dosing (1 mg/kg) in the rat; format: functional; in short: as §1
Rattus norvegicus [22] = assay: Ex vivo […] (TXA2 synthase) inhibitory activity after 5 hr of oral dosing (5 mg/kg) in the rat; format: functional; in short: as §3
Canis familiaris [23] = assay: Ex vivo TXA2 ([…]) antagonist activity was determined for U-46,619 induced aggregation (dose ratio) after 8 hr of oral dosing (10 mg/kg) in the dog; format: functional, Canis lupus familiaris; in short: as §2
Rattus norvegicus [24] = assay: Ex vivo TXA2 ([…]) antagonist activity was determined for U-46,619 induced aggregation (dose ratio) after 1 hr of oral dosing (1 mg/kg) in the rat; format: functional; in short: as §1
Rattus norvegicus [25] = assay: Ex vivo […] (TXA2 synthase) inhibitory activity after 3 hr of oral dosing (10 mg/kg) in the rat; format: functional; in short: as §3
Canis familiaris [26] = assay: Ex vivo TXA2 ([…]) antagonist activity was determined for U-46,619 induced aggregation (dose ratio) after 8 hr of oral dosing (1 mg/kg) in the dog; format: functional, Canis lupus familiaris; in short: as §2

`Cc1ccc(OC(C)(C)C2OCC(C/C=C\CCC(=O)O)C(c3cccnc3)O2)c([N+](=O)[O-])c1` (stereo in doubt; 7x) was tested, and the Antagonist activity (Rattus norvegicus [1]) was >113, the Antagonist activity (Canis familiaris [2]) was >522 and the Inhibition (Rattus norvegicus [3]) was 68.3%. For the same compound, the Antagonist activity (Canis familiaris [4]) was >281, the Inhibition (Rattus norvegicus [5]) was 61.8% and the Antagonist activity (Rattus norvegicus [6]) was >59. The Antagonist activity (Canis familiaris [7]) was >506, the pA2 (Homo sapiens) was 8.43 and the Antagonist activity (Rattus norvegicus [8]) was >47. For the same compound, the Antagonist activity (Rattus norvegicus [9]) was >71, the Antagonist activity (Canis familiaris [10]) was >522 and the Antagonist activity (Canis familiaris [11]) was >321. The Antagonist activity (Canis familiaris [12]) was >321, the Antagonist activity (Canis familiaris [13]) was >522 and the Antagonist activity (Rattus norvegicus [14]) was >92. For the same compound, the Antagonist activity (Canis familiaris [15]) was >321, the Inhibition (Rattus norvegicus [16]) was 82.5% and the Antagonist activity (Rattus norvegicus [17]) was >34. The IC50 (Thromboxane-A synthase) was 0.019 µM, the Antagonist activity (Canis familiaris [18]) was >1.4 and the Inhibition (Rattus norvegicus [19]) was 89%. For the same compound, the Inhibition (Rattus norvegicus [20]) was 95.6%, the Antagonist activity (Rattus norvegicus [21]) was >27 and the Inhibition (Rattus norvegicus [22]) was 79.3%. For the same compound, the Antagonist activity (Canis familiaris [23]) was >522, the Antagonist activity (Rattus norvegicus [24]) was >21 and the Inhibition (Rattus norvegicus [25]) was 93.9%. For the same compound, the Antagonist activity (Canis familiaris [26]) was >506.
